The list is not random: actives were taken first. Their share in the collection is about 1.7%.
UCH37 DUB inh: blocks the human deubiquitinase UCH37; inhibition, % (concentration not given with the values); purified proteasome/UCH37, Ub-AMC cleavage fluorescence; AID 588478; 330,000 tested, 0.33% active; Q9Y5K5;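 active means mean inhibition over replicate wells above about 20%, limit read from the data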;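 further: 0% = compound-free wells with enzyme and 100% = wells lacking proteasome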
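Signal – fluorescence, ex 355 nm, em 460 nm · System – Proteasome-bound UCH37 · Input – 0.15 nM proteasome as dispensed · Timing – 30 min preincubation with enzyme, 25 min cleavage at room temperature · Read-out basis – percent inhibition of cleavage signal versus uninhibited and no-proteasome wells · Medium – Tris-HCl pH 7.4 with ATP-MgCl2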
PLCg1 inh: PLC-gamma1 (human) inhibition, primary screen; AID 720700; 370,000 tested, 0.84% active; P19174; inhibition, % at 12.2 µM; purified PLC-gamma1, fluorogenic substrate, fluorescence; in the data active means inhibition above about 9.5%
PLCb3 inh: blocks human PLC-beta3 enzyme activity. inhibition, % at 12.2 µM. Purified PLC-beta3, fluorogenic substrate, fluorescence. 370,000 tested, 0.18% active. AID 720704; in the data active means inhibition above about 11%;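 further: 0% = median of compound wells on plate and 100% = full blocker control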
Target sequence (Q01970 whole entry, looked up): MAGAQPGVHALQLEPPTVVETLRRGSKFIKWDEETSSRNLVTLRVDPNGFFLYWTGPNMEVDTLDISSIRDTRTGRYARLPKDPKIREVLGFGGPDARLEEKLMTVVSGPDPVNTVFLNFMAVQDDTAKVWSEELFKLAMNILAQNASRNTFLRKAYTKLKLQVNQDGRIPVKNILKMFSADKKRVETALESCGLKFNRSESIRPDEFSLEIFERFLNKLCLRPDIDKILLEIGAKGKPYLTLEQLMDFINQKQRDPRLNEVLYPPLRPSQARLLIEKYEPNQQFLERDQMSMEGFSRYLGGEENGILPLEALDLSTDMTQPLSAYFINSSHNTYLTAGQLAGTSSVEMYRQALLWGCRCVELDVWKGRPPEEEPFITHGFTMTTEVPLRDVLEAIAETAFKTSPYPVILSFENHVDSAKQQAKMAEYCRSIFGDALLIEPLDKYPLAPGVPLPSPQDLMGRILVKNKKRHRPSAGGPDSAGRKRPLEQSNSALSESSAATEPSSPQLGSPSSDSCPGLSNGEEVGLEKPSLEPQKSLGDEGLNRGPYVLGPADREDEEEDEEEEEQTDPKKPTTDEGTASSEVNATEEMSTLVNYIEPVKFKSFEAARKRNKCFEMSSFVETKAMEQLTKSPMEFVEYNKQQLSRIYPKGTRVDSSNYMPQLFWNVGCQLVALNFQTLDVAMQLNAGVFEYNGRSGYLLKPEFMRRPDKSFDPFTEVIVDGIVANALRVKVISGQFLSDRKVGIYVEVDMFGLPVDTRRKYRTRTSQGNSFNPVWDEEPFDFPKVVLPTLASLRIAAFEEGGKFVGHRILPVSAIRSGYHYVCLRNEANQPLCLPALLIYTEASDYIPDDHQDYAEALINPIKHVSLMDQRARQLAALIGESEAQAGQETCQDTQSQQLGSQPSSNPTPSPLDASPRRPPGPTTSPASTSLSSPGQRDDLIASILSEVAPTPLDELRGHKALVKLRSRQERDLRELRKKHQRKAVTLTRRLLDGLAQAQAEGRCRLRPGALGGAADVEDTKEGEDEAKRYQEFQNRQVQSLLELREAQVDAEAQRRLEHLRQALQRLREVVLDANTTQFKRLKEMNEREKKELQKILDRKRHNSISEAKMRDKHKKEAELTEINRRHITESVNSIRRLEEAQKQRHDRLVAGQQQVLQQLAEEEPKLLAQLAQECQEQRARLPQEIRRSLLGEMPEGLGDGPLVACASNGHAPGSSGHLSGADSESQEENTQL
Rpn11 inh: inhibitors of human proteasome Rpn11; AID 588493; inhibition, % at 20 µM; 360,000 tested, 0.59% active; human 26S proteasome, Ub4-pepOG fluorescence polarization; 20S core pre-blocked with epoxomicin; O00487;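 active means inhibition at 20 µM, scaled to each plate's controls, above about 33%, limit read from the data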
Rpn11 confirm: confirmation of human proteasome Rpn11 inhibitors; shares compounds with Rpn11 inh; purified human 26S proteasome, Ub4-pepOG fluorescence polarization; proteasome pretreated with epoxomicin; inhibition, % at 20 µM; 1,900 tested, 29% active
MMP-2 inh: MMP-2 (human) inhibition counter-screen; inhibition, % at 20 µM; 1,900 tested, 4% active; recombinant MMP-2, FRET peptide cleavage fluorescence; shares compounds with Rpn11 inh;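 further: human MMP-2 activated beforehand with APMA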
Thrombin FP: blocks bovine thrombin, flagging nonselective RPN11 hits; AID 602333; 1,900 tested, 13% active; inhibition, % at 20 µM; shares compounds with Rpn11 inh; bovine thrombin cleavage of Ub4-pepOG, fluorescence polarization;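 active means mean inhibition at least 40% at 20 µM, or signal 3 deviations below plate average, so some actives read negative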;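 further: plate controls were thrombin with DMSO for no effect and buffer wells lacking thrombin for full effect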
Active calls of the source: *; i = inactive; nt = no result given; + = active, no number. Unless noted, no stated cut-off is given here; in the data, active means inhibition above about 40%; inactive means the rest.

SMILES | UCH37 DUB inh | PLCg1 inh | PLCb3 inh | Rpn11 inh | Rpn11 confirm | MMP-2 inh | Thrombin FP
COc1cccc(/C=N/NC(=O)c2c(C)nc3ccc(Cl)cn23)c1O | nt | -56 | -78 | 52* | 37 | -66 | -5
Cc1ccc(CS(=O)(=O)Cc2ccc(C(=O)NCc3cccs3)o2)cc1 | -6 | 2 | 0 | 0 | nt | nt | nt
NS(=O)(=O)c1ccc(N/C=C\C(=O)c2ccc(F)cc2)cc1 | -12 | -33 | -60 | -6 | nt | nt | nt
O=C(Nc1ccc(F)cc1)Nc1nnc(-c2ccncc2)s1 | 3 | 5 | 0 | 66* | 41* | -2 | 3
O=S(=O)(NN=C1CCCc2ccccc21)c1ccccc1 | 1 | nt | nt | nt | nt | nt | nt
COc1ccc(-c2cc(C(=O)Nc3cc(Br)ccc3O)no2)cc1 | 2 | 4 | -3 | 55* | 17 | -19 | -2
O=C(C[C@H]1C[C@H](C(=O)N2CCCCC2)[C@@]2(CCc3ccccc3)c3[nH]c4cc(-c5ccco5)ccc4c3CCN2C1=O)NCc1ccco1 | -4 | -369 | i | 78* | 25 | 1 | 11
O=C(C[C@H]1C[C@H](C(=O)N2CCCCC2)[C@@]2(CCc3ccccc3)c3[nH]c4cc(-c5ccco5)ccc4c3CCN2C1=O)NCCC1=CCCCC1 | -37 | nt | nt | 56* | -7 | 6 | -12
Cc1cccc2sc(NC(=O)C3CCCN(S(=O)(=O)c4cccc5nonc45)C3)nc12 (stereo not drawn) | 1 | 1 | -2 | 58* | 41* | -27 | -19
CC(C)(C)C1CCN2CCCC(c3ccc([N+](=O)[O-])cc3)(C1)C21OCCO1 (stereo not drawn) | nt | 0 | 2 | nt | nt | nt | nt
Cc1ccc(-c2c(C)c(-c3ccc(F)cc3)nc(N)c2C#N)o1 | -61 | -96 | -116 | 42* | 2 | -21 | -1
CCOc1ccc(C(C(=O)NC2CCCC2)N(CCOC)C(=O)CNC(=O)c2ccco2)cc1 (stereo not drawn) | -1 | -3 | -9 | 6 | nt | nt | nt
O=C(/C=C/c1ccco1)Nc1cccc(C(=O)Nc2ccccc2C(=O)O)c1 | 6 | -10 | -29 | 70* | 57* | -14 | 31
CCOc1cc(/C=C2\SC(=O)N(c3ccc(O)cc3)C2=O)ccc1O | 3 | -83 | -121 | 68* | 15 | 1 | 6
Cc1ccc(S(=O)(=O)/N=C2/NC(=O)/C(=C/c3ccc(Br)o3)S2)cc1 | -8 | -11 | -29 | 61* | 28 | -8 | 18
NC(=O)CC(NC(=O)Cc1cccc2ccccc12)c1ccc(NC2CCN(Cc3ccccc3)CC2)c([N+](=O)[O-])c1 (stereo not drawn) | 2 | 3 | 2 | 42* | 24 | -38 | 11
COc1cc(C(=O)NN=Cc2ccc(OC(=O)N3CCOCC3)cc2)cc(OC)c1OC | 6 | nt | nt | nt | nt | nt | nt
COc1ccc(CC(N)c2csc(Nc3cc(Oc4ccccc4)ncn3)n2)cc1 (stereo not drawn) | nt | 5 | 2 | 3 | nt | nt | nt
O=C(Nc1ccc(-c2nc3cc(Cl)ccc3c(=O)o2)cc1)c1ccco1 | -172 | -6 | -4 | 50* | -6 | -21 | -25
CC(C)(C)c1ccc(OCC(=O)NN=Cc2ccsc2)cc1 | 1 | nt | nt | nt | nt | nt | nt
Cc1ccc(C(C)C)c(OCc2nn(CC(=O)c3ccc(Cl)cc3)c3[n+]2CCCCC3)c1 | 7 | -12 | -7 | 39* | 27 | -13 | 11
CN(C)CCCN1c2ccccc2CCc2ccc(Cl)cc21 | 1 | 1 | 0 | -20 | nt | nt | nt
Cc1cccc(-c2n[nH]c(=S)n2N=Cc2ccc(C)s2)c1 | 1 | nt | nt | nt | nt | nt | nt
CCc1ccc(N=Nc2ccc(O)c3[nH]cnc23)cc1 | nt | -6 | -11 | 42* | 34 | -25 | 31
CCSC1=C(C#N)C2(CCCCC2)C(C#N)=C(N)N1 | 3 | -3 | -2 | -3 | nt | nt | nt
SMILES | UCH37 DUB inh | PLCg1 inh | PLCb3 inh | Rpn11 inh | Rpn11 confirm | MMP-2 inh | Thrombin FP
CCc1ccc(OCC(=O)NNC(=O)c2cc(S(=O)(=O)N(C)C)ccc2N2CCCC2)cc1 | -11 | -30 | -32 | 44* | 56* | 17 | 3
Nc1nonc1-n1nnc(C(=O)NN=Cc2ccccc2Cl)c1-c1ccc2c(c1)OCO2 | -16 | nt | nt | nt | nt | nt | nt
O=C(COc1cccc2ccccc12)NN=C/C=C/c1ccccc1 | 0 | nt | nt | nt | nt | nt | nt
COc1ccc(S(=O)CC(=O)Nc2ccccc2Cl)cc1 (stereo not drawn) | 2 | 4 | 5 | -5 | nt | nt | nt
CC1(C)CC(=O)C=C(c2ccc(OC(F)(F)F)cc2)C1 | 1 | -4 | 2 | 5 | nt | nt | nt
CN(N=Cc1ccc(O)cc1O)c1ncc(C(F)(F)F)cc1Cl | -4 | nt | nt | nt | nt | nt | nt
COC(=O)CCC(=O)N1CCCC(N2CCN(c3ccc(OC)cc3)CC2)C1 (stereo not drawn) | -1 | -4 | 4 | 55* | 0 | -55 | -1
CCN1CCN(CC(=O)NC2CCCCC2)C(=O)C1=O | 6 | 7 | 7 | 0 | nt | nt | nt
CC(CCc1ccccc1)=NNC(=O)CCc1ccccc1 | 3 | nt | nt | nt | nt | nt | nt
CNC(=O)NN=C(N)c1ccccn1 | 1 | nt | nt | nt | nt | nt | nt
COc1cc(NC(=S)NC2CC(C)(C)NC(C)(C)C2)cc(OC)c1 | 0 | 0 | -5 | 4 | nt | nt | nt
Cc1ccc(NS(=O)(=O)c2ccc3c(c2)CCN3C(=O)CCC(=O)O)cc1Cl | 1 | 2 | -6 | -5 | nt | nt | nt
COc1ccc(OCC(=O)NNC(=O)c2cccs2)cc1 | 1 | 0 | 1 | 125* | -29 | -41 | -22
COC(=O)c1sc(N2C(=O)C(O)=C(C(=O)c3ccc(C)o3)C2c2cccs2)nc1C (stereo not drawn) | 2 | -34 | -58 | 49* | 5 | 12 | -26
CCN1C(=O)CC(NNC(=O)c2ccccc2)C1=O (stereo not drawn) | 0 | 1 | -2 | -5 | nt | nt | nt
COc1ccccc1-n1cnc2c(c1=O)c1nc3ccccc3nc1n2-c1ccc(C)cc1 | -2 | -13 | -20 | 90* | 8 | -92 | -21
Cc1cccc(C(=O)Oc2ccc(C=NNC(=O)Cc3ccc([N+](=O)[O-])cc3)cc2)c1 | 1 | nt | nt | nt | nt | nt | nt
COc1ccc(CCn2c(N)c(C(=O)NCc3ccco3)c3nc4ccccc4nc32)cc1OC | -67 | -193 | -291 | 45* | -8 | 4 | -9
CN1CCCNc2nc3ccccc3nc21 | -63 | -164 | -234 | 46* | -3 | -49 | -8
COc1ccc2c(c1)C1=NN(/C(C)=C/C(C)=O)C(c3cccc(F)c3)C1CC2 (stereo not drawn) | 1 | -34 | -38 | 59* | 15 | 0 | 8
Cc1ccc(NC(=O)c2ccc(-n3cccn3)c([N+](=O)[O-])c2)cc1 | 2 | -3 | 0 | 0 | nt | nt | nt
O=C(CN1C(=O)/C(=C/c2ccc(F)cc2)SC1=S)N1CCN(CCc2ccccn2)CC1 | 6 | -5 | -14 | 42* | 32 | 23 | 37
COc1ccc(-c2[nH]c(-c3ccc(C)cc3)nc2SCC(=O)Nc2nccs2)cc1 | 0 | 1 | 5 | 84* | 6 | 37 | -3
CC(C)C[C@H]1CN([C@@H](Cc2ccccc2)CN2CCC[C@@H]2CN2C(=O)C(=O)NC[C@@H]2Cc2ccc(O)cc2)C(=O)C(=O)N1CC1CCCCCC1 | nt | 2 | 0 | 9 | nt | nt | nt
Cc1ccccc1N=Nc1ccc(O)c2ncccc12 | 3 | 4 | 1 | 20 | nt | nt | nt
COc1cc(CNc2ncnc3c2ncn3[C@H]2CN(Cc3cccc(C(F)(F)F)c3)C[C@@H](COC(C)=O)O2)cc(OC)c1OC | nt | 0 | 1 | 0 | nt | nt | nt
O=C(CCC(=O)c1cccs1)OCC(=O)N1CCN(C(=O)c2ccco2)CC1 | -9 | 2 | 1 | 33* | -4 | -20 | -8
NC(=O)CC(NC(=O)c1ccc(Br)cc1)c1ccc(NC2CCCCCC2)c([N+](=O)[O-])c1 (stereo not drawn) | 0 | 4 | 3 | 43* | 40* | -11 | 8

High-throughput results deposited in PubChem BioAssay by several laboratories.
